Converted amounts (≈) assume the structure as drawn.

Data set [1] relates to Mycobacterium tuberculosis. Kind of data set: Antitubercular activity against Mycobacterium tuberculosis H37Ra after 7 days by microplate alamar blue assay. Type of data set: functional. As to conditions: 168 h. On the technique in general: Alamar Blue is a resazurin reagent that responds to reducing activity.
The test system of data set [2] is Mycobacterium tuberculosis. The data set can be described thus: Antitubercular activity against Mycobacterium tuberculosis H37Rv after 7 days by microplate alamar blue assay. The class given is functional. The conditions noted are these: 168 h. In a few lines:
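MIC against Mtb H37Rv by microplate alamar blue assay (MABA); MIC values interpolated by curve fitting.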

Data set [3] has as its system Vero. Kind of data set: Cytotoxicity against African green monkey Vero cells after 72 hrs by CCK8 assay. Type of data set: cell-based. The conditions noted are these: Chlorocebus sabaeus. In a few lines:
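VERO African green monkey kidney cells; growth inhibition read by CCK-8 assay and reported as IC50. Values are means of two or more independent experiments, with variation <20%.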
In general terms: Tetrazolium dyes change colour on reduction, which living cells bring about.

Data set [4] deals with Mycobacterium tuberculosis. Kind of data set: Antitubercular activity against fluorescent reporter strain of Mycobacterium tuberculosis H37Rv after 5 days by fluorescence assay. The class given is functional, organism-based. As to conditions: 120 h. In a few lines:
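A fluorescent reporter strain of Mtb H37Rv was grown in liquid medium under aerobic conditions, and growth was read by fluorescence. MIC, IC50 and IC90 were determined.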

The subject of data set [5] is Mycobacterium tuberculosis. Kind of data set: Antitubercular activity against autoluminescent Mycobacterium tuberculosis H37Ra infected in noninvasive BALB/c mouse assessed as bioluminescence intensity by measuring relative light unit at 20 mg/kg, po qd for 6 days. The class given is functional. In a few lines:
(§1)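 Mice were infected intravenously with log-phase, marker-free autoluminescent Mtb H37Ra at 2 × 10^6 CFU per mouse. They were then dosed by oral gavage once daily for 6 consecutive days at 4, 20 or 100 mg/kg/day, with CMC-Na as vehicle. Bioluminescence (RLU) was read in the same live, anesthetized mice every other day and expressed as the RLUdayn/RLUday0 ratio. Mortality was monitored during treatment.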

Data set [6] concerns Mus musculus. Kind of data set: Toxicity in autoluminescent Mycobacterium tuberculosis H37Ra infected noninvasive BALB/c mouse assessed as mortality at 4 to 100 mg/kg, po qd for 6 days. The class given is organism-based. As to conditions: in vivo, 144 h. In a few lines: as §1
The subject of data set [7] is Mycobacterium tuberculosis. Kind of data set: Antitubercular activity against autoluminescent Mycobacterium tuberculosis H37Ra infected in po dosed noninvasive BALB/c mouse assessed as bioluminescence intensity by measuring relative light unit administered qd for 6 days. The class given is functional, organism-based. The procedure, abridged:
as §1

Data set [8] has as its system Mycobacterium tuberculosis. The data set can be described thus: Antitubercular activity against autoluminescent Mycobacterium tuberculosis H37Ra infected in noninvasive BALB/c mouse assessed as bioluminescence intensity by measuring relative light unit at 4 mg/kg, po qd for 6 days. The class given is functional. The procedure, abridged: as §1
The subject of data set [9] is Mycobacterium tuberculosis. The data set can be described thus: Antitubercular activity against autoluminescent Mycobacterium tuberculosis H37Ra infected in noninvasive BALB/c mouse assessed as bioluminescence intensity by measuring relative light unit at 100 mg/kg, po qd for 6 days. The class given is functional. The procedure, abridged: as §1
Data set [10] has as its system Mycobacterium tuberculosis. The data set can be described thus: Antitubercular activity against autoluminescent Mycobacterium tuberculosis H37Ra infected in noninvasive BALB/c mouse assessed as bactericidal activity by measuring reduction in relative light unit at 100 mg/kg, po qd for 6 days relative to control. Type of data set: functional. The procedure, abridged: as §1

Data set [11] deals with Mycobacterium tuberculosis. Kind of data set: Antitubercular activity against autoluminescent Mycobacterium tuberculosis H37Ra infected in noninvasive BALB/c mouse assessed as bactericidal activity by measuring reduction in relative light unit at 100 mg/kg, po qd for 4 days relative to control. Type of data set: functional.
Data set [12] deals with Mycobacterium tuberculosis. The data set can be described thus: Antitubercular activity against autoluminescent Mycobacterium tuberculosis H37Ra infected in noninvasive BALB/c mouse assessed as bactericidal activity by measuring reduction in relative light unit at 100 mg/kg, po qd for 2 days relative to control. The class given is functional. In a few lines:
as §1

As to `CCc1nc2ccc(Cl)cn2c1C(=O)NCc1ccc(N2CCC(c3ccc(OC(F)(F)F)cc3)CC2)cc1` [TELACEBEC], the minimal inhibitory concentration (MIC) in data set [1] came out at 0.0054 µM (≈ 0.00301 µg/mL); in data set [2], 0.0108 µM (≈ 0.00602 µg/mL). The IC50 in data set [3] was above 100000 nM.

Consider `Cc1ccn2nc(C)c(C(=O)NCc3ccc(N4CCN(c5ccc(F)cc5)CC4)cc3)c2c1`, for which the minimum inhibitory concentration (MIC) was found to be 0.0066 µM (≈ 0.00302 µg/mL) in data set [1], 0.0131 µM (≈ 0.00599 µg/mL) in data set [2] and 0.0063 µM (≈ 0.00288 µg/mL) in [4]. Besides, the figures for the IC50 in [3] and in data set [4] were above 100000 nM and 2.5 nM, respectively. Besides, in data set [4], it took 6.5 nM to reach the 90% level (IC90).

Consider `Cc1ccn2nc(C)c(C(=O)NCc3ccc(-c4ccc(OC(F)(F)F)cc4)cc3)c2c1`, for which the results for the MIC in [1] and in data set [2] were 0.0068 µM (≈ 0.00299 µg/mL) and 0.0137 µM (≈ 0.00602 µg/mL), respectively. The same compound displayed an IC50 in [3] of 50700 nM.

Turning to `O=C(NCc1ccc(N2CCC(c3ccc(OC(F)(F)F)cc3)CC2)cc1)c1c(-c2ccccc2)nn2ccc(Cl)cc12`, the MIC was above 16.5 µM in data set [1] and 1.55 µM (≈ 0.936 µg/mL) in [2].

In the case of `O=C(NCc1ccc(N2CCC(c3ccc(OC(F)(F)F)cc3)CC2)cc1)c1c(C2CC2)nn2ccc(Cl)cc12`, the MIC in [1] is 0.176 µM (≈ 0.1 µg/mL); in data set [2] it was 0.0176 µM (≈ 0.01 µg/mL). This compound displayed a concentration for half-maximal inhibition (IC50) in data set [3] above 100000 nM.

`Cc1nn2ccccc2c1C(=O)NCc1ccc(N2CCC(c3ccc(OC(F)(F)F)cc3)CC2)cc1`: the minimal inhibitory concentration (MIC) is 0.59 µM (≈ 0.3 µg/mL) in data set [1] and 0.0098 µM (≈ 0.00498 µg/mL) in data set [2]. This compound showed an IC50 in data set [3] above 100000 nM.

For the compound `Cc1ccn2nc(C)c(C(=O)NCc3ccc(N4CCC(C(F)(F)F)CC4)cc3)c2c1`, the MIC in data set [1] was 0.0023 µM (≈ 0.00099 µg/mL); in data set [2], 0.0139 µM (≈ 0.00598 µg/mL). The IC50 in [3] was above 100000 nM.

In the case of `Cc1nn2ccc(C(F)(F)F)cc2c1C(=O)NCc1ccc(N2CCC(c3ccc(OC(F)(F)F)cc3)CC2)cc1`, the minimal inhibitory concentration (MIC) in [1] worked out at 1.73 µM (≈ 1 µg/mL); in data set [2], 0.052 µM (≈ 0.03 µg/mL). In addition, the concentration for half-maximal inhibition (IC50) in data set [3] is above 100000 nM.

With `Cc1ccn2nc(C)c(C(=O)NCc3ccc(N4CCC(c5ccc(OC(F)(F)F)cc5)CC4)cc3)c2c1`, the MIC in data set [1] came to 0.0057 µM (≈ 0.00298 µg/mL); in data set [2] it was 0.0077 µM (≈ 0.00402 µg/mL); in data set [4], 0.011 µM (≈ 0.00575 µg/mL). For the same compound, the results for the half-inhibitory concentration (IC50) in data set [3] and in data set [4] were above 100000 nM and 5.1 nM, respectively. The compound also yielded an IC90 in [4] of 12 nM.

`COc1ccn2nc(C)c(C(=O)NCc3ccc(N4CCC(c5ccc(OC(F)(F)F)cc5)CC4)cc3)c2c1`: the RLU came out at 0.19 in [5]; 0.4 in data set [8]; 0.15 in [9]; 6.5 in data set [10]; 5 in [11]; 3.6 in [12]. For the same compound, the minimal inhibitory concentration (MIC) in [1] stood at 0.0056 µM (≈ 0.00302 µg/mL); in [2] it was 0.0111 µM (≈ 0.00598 µg/mL); in data set [4], 0.0056 µM (≈ 0.00302 µg/mL). Also, the Activity result in data set [6] was “Non-toxic”; in data set [7], “Dose-dependent effect”. The values for the IC50 in data set [3] and in [4] were above 100000 nM and 2.5 nM, respectively. This compound also registered an IC90 in data set [4] of 5.7 nM.

In [1], `CO[C@H]1/C=C/O[C@@]2(C)Oc3c(C)c(O)c4c(O)c(c(/C=N/N5CCN(C)CC5)c(O)c4c3C2=O)NC(=O)/C(C)=C\C=C\[C@H](C)[C@H](O)[C@@H](C)[C@@H](O)[C@@H](C)[C@H](OC(C)=O)[C@@H]1C` [RIFAMPIN] gave a minimum inhibitory concentration (MIC) of 0.00364 µM (≈ 0.003 µg/mL). The compound also gave a minimal inhibitory concentration (MIC) in data set [2] of 0.0364 µM (≈ 0.03 µg/mL). Moreover, in data set [4], the 50% inhibitory concentration (IC50) amounted to 4.1 nM, it took 6.9 nM to reach the 90% level (IC90) and the MIC amounted to 0.0065 µM (≈ 0.00535 µg/mL).

`Cc1nn2c(C)cccc2c1C(=O)NCc1ccc(N2CCC(c3ccc(OC(F)(F)F)cc3)CC2)cc1`: the MIC worked out at 5.74 µM (≈ 3 µg/mL) in [1] and 0.115 µM (≈ 0.06 µg/mL) in data set [2].

Regarding `CCc1ccn2nc(C)c(C(=O)NCc3ccc(N4CCC(c5ccc(OC(F)(F)F)cc5)CC4)cc3)c2c1`, the minimal inhibitory concentration (MIC) in [1] turned out to be 0.0186 µM (≈ 0.00998 µg/mL); in data set [2], 0.0112 µM (≈ 0.00601 µg/mL). The compound further displayed an IC50 in [3] above 100000 nM.

As for `Cc1ccc2c(C(=O)NCc3ccc(N4CCC(c5ccc(OC(F)(F)F)cc5)CC4)cc3)c(C)nn2c1`, the MIC in data set [1] came out at 0.574 µM (≈ 0.3 µg/mL); in data set [2], 0.0134 µM (≈ 0.007 µg/mL). In addition, the half-inhibitory concentration (IC50) in data set [3] is above 100000 nM.

As for `Cc1ccn2nc(C)c(C(=O)NCc3ccc(C(F)(F)F)cc3)c2c1`, the MIC in data set [1] came out at 0.288 µM (≈ 0.1 µg/mL); in data set [2], 0.0691 µM (≈ 0.024 µg/mL). In data set [3], this compound gave an IC50 above 100000 nM.

Turning to `Cc1nn2ccc(C(C)C)cc2c1C(=O)NCc1ccc(N2CCC(c3ccc(OC(F)(F)F)cc3)CC2)cc1`, the MIC came to 1.82 µM (≈ 1 µg/mL) in [1] and 0.0472 µM (≈ 0.026 µg/mL) in data set [2].

Regarding `Cc1nn2ccc(Cl)cc2c1C(=O)NCc1ccc(N2CCC(c3ccc(OC(F)(F)F)cc3)CC2)cc1`, the MIC in [1] was 0.0184 µM (≈ 0.00999 µg/mL); in [2] it was 0.0074 µM (≈ 0.00402 µg/mL). Besides, the IC50 in data set [3] is above 100000 nM.

For `Cc1nn2ccc(-c3ccccc3)cc2c1C(=O)NCc1ccc(N2CCC(c3ccc(OC(F)(F)F)cc3)CC2)cc1`, the MIC is above 17.1 µM in data set [1] and 0.479 µM (≈ 0.28 µg/mL) in data set [2].

On to `Cc1nn2ccc(C(C)(C)C)cc2c1C(=O)NCc1ccc(N2CCC(c3ccc(OC(F)(F)F)cc3)CC2)cc1`, for which the MIC in data set [1] was above 17.7 µM; in data set [2], above 1.77 µM.

Take `Cc1nn2cccc(C)c2c1C(=O)NCc1ccc(N2CCC(c3ccc(OC(F)(F)F)cc3)CC2)cc1`: the minimum inhibitory concentration (MIC) in data set [1] was above 19.1 µM; in data set [2], 1.15 µM (≈ 0.6 µg/mL).

In the case of `CCc1nn2ccc(Cl)cc2c1C(=O)NCc1ccc(N2CCC(c3ccc(OC(F)(F)F)cc3)CC2)cc1`, the minimal inhibitory concentration (MIC) in data set [1] was found to be 0.0538 µM (≈ 0.03 µg/mL); in [2], 0.0108 µM (≈ 0.00602 µg/mL); in data set [4] it was 0.129 µM (≈ 0.0719 µg/mL). Further, the half-maximal inhibitory concentration (IC50) was above 100000 nM in data set [3] and 31.3 nM in [4]. This compound also gave a concentration for an effect of 90% (IC90) in [4] of 150 nM.

`O=C(NCc1ccc(N2CCC(c3ccc(OC(F)(F)F)cc3)CC2)cc1)c1cnn2ccc(Cl)cc12`: the MIC in [1] amounted to 18.9 µM (≈ 10 µg/mL); in data set [2], 0.359 µM (≈ 0.19 µg/mL).

As for `Cc1ccn2nc(C)c(C(=O)NCc3ccc(N(C)C)cc3)c2c1`, the figures for the minimum inhibitory concentration (MIC) in [1] and in [2] were 0.31 µM (≈ 0.1 µg/mL) and 0.0868 µM (≈ 0.028 µg/mL), respectively. The same compound returned a concentration for half-maximal inhibition (IC50) in data set [3] above 100000 nM.

Consider `Cc1ccn2nc(C)c(C(=O)NCc3ccc(N4CCCCC4)cc3)c2c1`, for which the minimal inhibitory concentration (MIC) in data set [1] came out at 0.0276 µM (≈ 0.01 µg/mL); in [2], 0.0166 µM (≈ 0.00602 µg/mL). Moreover, in [3], the IC50 was above 100000 nM.

For `NNC(=O)c1ccncc1` [ISONIAZID], the MIC in data set [1] amounted to 0.729 µM (≈ 0.1 µg/mL); in [2], 2.99 µM (≈ 0.41 µg/mL).

By MIC is commonly meant the lowest concentration that inhibits growth of the organism. In general, IC50 refers to the midpoint of a concentration-inhibition curve. In general, IC90 refers to the concentration needed for an effect of 90%.

(Values after ChEMBL document CHEMBL3612066, “Design, Synthesis, and Biological Evaluation of Pyrazolo[1,5-a]pyridine-3-carboxamides as Novel Antitubercular Agents” (ACS Med Chem Lett, 2015).)
